Data: ChEMBL document CHEMBL1681789, “New bichalcone analogs as NF-κB inhibitors and as cytotoxic agents inducing Fas/CD95-dependent apoptosis” (Bioorg Med Chem, 2011)
Active and inactive are the calls of the source. The rule behind the calls is not given here.

Legend:
KB = assay: Cytotoxicity against human KB cells after 3 days; format: functional; settings: 72 h
Summary of the method: (§1)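 Seeded at 1500–7500 cells/well; compounds added from DMSO-diluted stock. After 3 days, attached cells were fixed with cold 50% TCA, stained with 0.4% sulforhodamine B and read at 562 nm. EC50 is the concentration reducing growth by 50%, averaged over at least three independent determinations. Cells were grown in RPMI-1640 with […], 0.25% bicarbonate and 10% FBS.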

A549 = assay: Cytotoxicity against human A549 cells after 3 days; format: functional; settings: A549, 72 h; summary of the method: as §1
HCT-8 = assay: Cytotoxicity against human HCT8 cells after 3 days; format: functional; settings: HCT-8, 72 h; summary of the method: as §1
DU-145 = assay: Cytotoxicity against human DU145 cells after 3 days; format: functional; settings: DU-145, 72 h; summary of the method: as §1
HT-29 [1] = assay: Cytotoxicity against human HT-29 cells for 24 hrs by MTT assay; format: functional, cell-based
Summary of the method: (§2)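 HT-29 cells in 96-well plates were exposed to 0–50 µM for 24 h, or to 30 µM for 12–72 h. MTT was then added for 4 h at 37 °C in the dark, and formazan was dissolved in DMSO and read at 570 nm. Viability is expressed as % of untreated OD, run in triplicate, mean±SD.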

HT-29 [2] = assay: Cytotoxicity against human HT-29 cells at 30 uM by MTT assay; format: functional, cell-based; settings: TDE = time-dependent effect; summary of the method: as §2
HT-29 [3] = assay: Cytotoxicity against human HT-29 cells assessed as nuclear shrinkage and chromatin condensation at 30 uM for 24 hrs using DAPI staining by fluorescence microscopy relative to untreated cells; format: functional, cell-based
Summary of the method: (§3)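 HT-29 cells, kept in RPMI-1640 with FBS and penicillin/streptomycin, were treated for 24 or 48 h. They were fixed in 4% paraformaldehyde for 30 min and stained with 1 µg/mL DAPI for 30 min in the dark. Nuclear morphology was examined by fluorescence microscopy at ×200.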

HT-29 [4] = assay: Cytotoxicity against human HT-29 cells assessed as nuclear shrinkage and chromatin condensation at 50 uM for 24 hrs using DAPI staining by fluorescence microscopy relative to untreated cells; format: functional, cell-based; summary of the method: as §3
HT-29 [5] = assay: Cytotoxicity against human HT-29 cells assessed as nuclear shrinkage and chromatin condensation at 30 uM for 48 hrs using DAPI staining by fluorescence microscopy relative to untreated cells; format: functional, cell-based; summary of the method: as §3
HT-29 [6] = assay: Cytotoxicity against human HT-29 cells assessed as nuclear shrinkage and chromatin condensation at 50 uM for 48 hrs using DAPI staining by fluorescence microscopy relative to untreated cells; format: functional, cell-based; summary of the method: as §3
HT-29 [7] = assay: Induction of apoptosis in human HT-29 cells assessed as DNA fragmentation at 30 uM using TUNEL staining by flow cytometry; format: functional, cell-based
Summary of the method: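 HT-29 cells in 6-well plates were treated with 30 µM for 24 and 48 h and harvested. They were labeled with TdT enzyme at 37 °C for 1 h, then FITC anti-digoxigenin conjugate at 37 °C for 30 min in the dark. TUNEL-positive cells were counted by flow cytometry, in triplicate.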

HT-29 [8] = assay: Induction of apoptosis in human HT-29 cells at 30 uM for 24 hrs pretreated with caspase 3 inhibitor […] for 1 hr by MTT assay; format: functional, cell-based
Summary of the method: (§4)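 HT-29 cells were pretreated for 1 h with caspase-3, -8 or -9 inhibitor (dissolved in DMSO, diluted in medium), then given 30 µM for 24 h. Viability was read by MTT at 570 nm, in triplicate.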

HT-29 [9] = assay: Induction of apoptosis in human HT-29 cells at 30 uM for 24 hrs pretreated with caspase 9 inhibitor Z-LEHD-FMK for 1 hr by MTT assay; format: functional, cell-based; summary of the method: as §4
HT-29 [10] = assay: Induction of apoptosis in human HT-29 cells at 30 uM for 24 hrs pretreated with caspase 8 inhibitor Z-IETD-FMK for 1 hr by MTT assay; format: functional, cell-based; summary of the method: as §4
HT-29 [11] = assay: Induction of apoptosis in human HT-29 cells assessed as increased expression of Fas/CD95 protein by Western blotting; format: functional, cell-based
Summary of the method: (§5)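 Total or cytosolic extracts (30 µg protein) from treated HT-29 cells were run on SDS-PAGE and transferred to PVDF. Blots were probed for 12 h with monoclonal antibodies to the named protein, followed by an HRP secondary, and detected by ECL.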

HT-29 [12] = assay: Induction of apoptosis in human HT-29 cells assessed as increased expression of FADD protein by Western blotting; format: functional, cell-based; summary of the method: as §5
HT-29 [13] = assay: Induction of apoptosis in human HT-29 cells assessed as increased expression of cytosolic cytochrome C protein by Western blotting; format: functional, cell-based; summary of the method: as §5
HT-29 [14] = assay: Induction of apoptosis in human HT-29 cells assessed as increased expression of Apaf-1 protein by Western blotting; format: functional, cell-based; summary of the method: as §5
HT-29 [15] = assay: Induction of apoptosis in human HT-29 cells assessed as increased expression of AIF protein by Western blotting; format: functional, cell-based; summary of the method: as §5
HT-29 [16] = assay: Induction of apoptosis in human HT-29 cells assessed as increased expression of Endo G protein by Western blotting; format: functional, cell-based; summary of the method: as §5
HT-29 [17] = assay: Induction of apoptosis in human HT-29 cells assessed as increased expression of caspase 3 protein by Western blotting; format: functional, cell-based; summary of the method: as §5
HT-29 [18] = assay: Induction of apoptosis in human HT-29 cells assessed as increased expression of Bax protein by Western blotting; format: functional, cell-based; summary of the method: as §5
HT-29 [19] = assay: Induction of apoptosis in human HT-29 cells assessed as increased expression of t-Bid protein by Western blotting; format: functional, cell-based; summary of the method: as §5
HT-29 [20] = assay: Induction of apoptosis in human HT-29 cells assessed as decreased expression of pro-caspase-8 protein by Western blotting; format: functional, cell-based; summary of the method: as §5
HT-29 [21] = assay: Induction of apoptosis in human HT-29 cells assessed as decreased expression of pro-caspase-9 protein by Western blotting; format: functional, cell-based; summary of the method: as §5
HT-29 [22] = assay: Induction of apoptosis in human HT-29 cells assessed as decreased expression of Bcl-2 protein by Western blotting; format: functional, cell-based; summary of the method: as §5
[23] = Inhibition of Nitric oxide synthase activity in mouse BV2 cells assessed as LPS-induced NO production after 24 hrs by Griess reaction; format: cell-based; settings: BV-2, 24 h
Summary of the method: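 Murine BV2 microglia were cultured in DMEM with 5% FBS and given 1–50 µM drug with 0.5 µg/mL LPS. Nitrite accumulated in the medium over 24 h was measured by Griess reagent. IC50 values are means ± SEM from 3–6 experiments on different days using different passages.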

BV-2 = assay: Inhibition of NADPH oxidase mediated-ROS production in mouse BV2 cells; format: cell-based
Summary of the method: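 Compounds were incubated with 50 µg microglial cell homogenate for 20 min at 37 °C in the dark. Superoxide production was started with 200 µM NADPH, and chemiluminescence was followed for 30 min; the AUC represents ROS production. DPI served as positive control.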

HT-29 [24] = assay: Induction of apoptosis in human HT-29 cells assessed as caspase 3 activation at 30 uM for 24 hrs by MTT assay; format: functional, cell-based
HT-29 [25] = assay: Induction of apoptosis in human HT-29 cells assessed as caspase 8 activation at 30 uM for 24 hrs by MTT assay; format: functional, cell-based
HT-29 [26] = assay: Induction of apoptosis in human HT-29 cells assessed as caspase 9 activation at 30 uM for 24 hrs by MTT assay; format: functional, cell-based

- IC50 [23]: 3.5 µM
SMILES: COc1cc(C(=O)/C=C/c2cccnc2)cc(CN2CCN(c3ccc(C(C)=O)cc3)CC2)c1O
- GI50 (KB): 13.1 µM
- GI50 (A549): 9.77 µM
- GI50 (HCT-8): 11.2 µM
- GI50 (DU-145): 9.98 µM
- Activity (HT-29 [1]): Dose-dependent effect
- Activity (HT-29 [2]): tde
- Activity (HT-29 [3]): Active
- Activity (HT-29 [4]): Active
- Activity (HT-29 [5]): Active
- Activity (HT-29 [6]): Active
- Activity (HT-29 [7]): Active
- Activity (HT-29 [8]): inactive
- Activity (HT-29 [9]): inactive
- Activity (HT-29 [10]): inactive
- Activity (HT-29 [11]): Active
- Activity (HT-29 [12]): Active
- Activity (HT-29 [13]): Active
- Activity (HT-29 [14]): Active
- Activity (HT-29 [15]): Active
- Activity (HT-29 [16]): Active
- Activity (HT-29 [17]): Active
- Activity (HT-29 [18]): Active
- Activity (HT-29 [19]): Active
- Activity (HT-29 [20]): Active
- Activity (HT-29 [21]): Active
- Activity (HT-29 [22]): Active
- inhibition (BV-2): inactive
- Activity (HT-29 [24]): Active
- Activity (HT-29 [25]): Active
- Activity (HT-29 [26]): Active
